In brackets after ≈: the same amount, converted by molar mass.
Tests used:
Format in all cases: functional
Staphylococcus aureus [1] = assay: Antimicrobial activity against methicillin-resistant Staphylococcus aureus isolate 2a after 24 hrs by agar plate dilution method in presence of oxacillin (1:1)
Method in brief: (§1)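 Test compound and oxacillin mixed 1:1, each at 32 µg/mL in the mixture, then serially diluted into agar plates. Clinical MRSA isolates at McFarland 0.5 in water were spotted onto the plates and incubated 24 h at 37 °C. Growth was read as white spots. NCTC 6571 S. aureus served as the dilution-series control.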

Staphylococcus aureus [2] = assay: Antimicrobial activity against methicillin-resistant Staphylococcus aureus isolate 5a after 24 hrs by agar plate dilution method in presence of oxacillin (1:1)
Method in brief: (§2)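 Clinical MRSA isolates, from axilla/nasal swabs and identified by mannitol salt agar, Gram stain and coagulase test. […] Inoculum adjusted to McFarland 0.5 in water. Plates incubated 24 h at 37 °C and scored for growth spots. Dilution series quality-controlled with S. aureus NCTC 6571. Combination lines used a 1:1 mixture with oxacillin.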

Staphylococcus aureus [3] = assay: Antimicrobial activity against methicillin-resistant Staphylococcus aureus isolate 7a after 24 hrs by agar plate dilution method in presence of oxacillin (1:1); method in brief: as §2
Staphylococcus aureus [4] = assay: Antimicrobial activity against methicillin-resistant Staphylococcus aureus isolate 8a after 24 hrs by agar plate dilution method in presence of oxacillin (1:1); method in brief: as §2
Staphylococcus aureus [5] = assay: Antimicrobial activity against methicillin-resistant Staphylococcus aureus isolate 9a after 24 hrs by agar plate dilution method in presence of oxacillin (1:1); method in brief: as §2
Staphylococcus aureus [6] = assay: Antimicrobial activity against methicillin-resistant Staphylococcus aureus isolate 10a after 24 hrs by agar plate dilution method in presence of oxacillin (1:1); method in brief: as §1
Staphylococcus aureus [7] = assay: Antimicrobial activity against methicillin-resistant Staphylococcus aureus isolate 11a after 24 hrs by agar plate dilution method in presence of oxacillin (1:1); method in brief: as §1
Staphylococcus aureus [8] = assay: Antimicrobial activity against methicillin-resistant Staphylococcus aureus isolate 13a after 24 hrs by agar plate dilution method in presence of oxacillin (1:1); method in brief: as §1
Staphylococcus aureus [9] = assay: Antimicrobial activity against methicillin-resistant Staphylococcus aureus isolate 15a after 24 hrs by agar plate dilution method in presence of oxacillin (1:1); method in brief: as §1
Staphylococcus aureus [10] = assay: Antimicrobial activity against methicillin-resistant Staphylococcus aureus isolate 16a after 24 hrs by agar plate dilution method in presence of oxacillin (1:1); method in brief: as §1
Staphylococcus aureus [11] = assay: Antimicrobial activity against methicillin-resistant Staphylococcus aureus isolate 20a after 24 hrs by agar plate dilution method in presence of oxacillin (1:1); method in brief: as §1
Staphylococcus aureus [12] = assay: Antimicrobial activity against methicillin-resistant Staphylococcus aureus isolate 24a after 24 hrs by agar plate dilution method in presence of oxacillin (1:1); method in brief: as §1
Staphylococcus aureus [13] = assay: Antimicrobial activity against methicillin-resistant Staphylococcus aureus isolate 25a after 24 hrs by agar plate dilution method in presence of oxacillin (1:1); method in brief: as §1
Staphylococcus aureus [14] = assay: Antimicrobial activity against methicillin-resistant Staphylococcus aureus isolate 29a after 24 hrs by agar plate dilution method in presence of oxacillin (1:1); method in brief: as §1
Staphylococcus aureus [15] = assay: Antimicrobial activity against methicillin-resistant Staphylococcus aureus isolate 30a after 24 hrs by agar plate dilution method in presence of oxacillin (1:1); method in brief: as §1
Staphylococcus aureus [16] = assay: Bactericidal activity against methicillin-resistant Staphylococcus aureus isolate 1a assessed as reduction in colony counts at 32 ug/ml after 12 hrs by pour plate method (reference value: 10.12 +/- 0.428 log10CFU/ml)
Staphylococcus aureus [17] = assay: Bactericidal activity against methicillin-resistant Staphylococcus aureus isolate 1a assessed as reduction in colony counts at 32 ug/ml after 24 hrs by pour plate method (reference value: 12.64 +/- 0.224 log10CFU/ml)
Staphylococcus aureus [18] = assay: Bactericidal activity against methicillin-resistant Staphylococcus aureus isolate 1a assessed as reduction in colony counts at 32 ug/ml after 4 hrs by pour plate method in presence of oxacillin (1:1) (reference value: 6.14 +/- 0.456 log10CFU/ml)
Staphylococcus aureus [19] = assay: Bactericidal activity against methicillin-resistant Staphylococcus aureus isolate 1a assessed as reduction in colony counts at 32 ug/ml after 8 hrs by pour plate method in presence of oxacillin (1:1) (reference value: 8.30 +/- 0.442 log10CFU/ml)
Staphylococcus aureus [20] = assay: Bactericidal activity against methicillin-resistant Staphylococcus aureus isolate 1a assessed as reduction in colony counts at 32 ug/ml after 12 hrs by pour plate method in presence of oxacillin (1:1) (reference value: 10.12 +/- 0.428 log10CFU/ml)
Staphylococcus aureus [21] = assay: Antimicrobial activity against methicillin-resistant Staphylococcus aureus isolate 5a after 24 hrs by agar plate dilution method; method in brief: as §2
Staphylococcus aureus [22] = assay: Antimicrobial activity against methicillin-resistant Staphylococcus aureus isolate 7a after 24 hrs by agar plate dilution method; method in brief: as §2
Staphylococcus aureus [23] = assay: Antimicrobial activity against methicillin-resistant Staphylococcus aureus isolate 8a after 24 hrs by agar plate dilution method; method in brief: as §2
Staphylococcus aureus [24] = assay: Antimicrobial activity against methicillin-resistant Staphylococcus aureus isolate 9a after 24 hrs by agar plate dilution method; method in brief: as §2
Staphylococcus aureus [25] = assay: Antimicrobial activity against methicillin-resistant Staphylococcus aureus isolate 10a after 24 hrs by agar plate dilution method
Method in brief: (§3)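 Clinical MRSA isolates from axilla/nasal swabs, identified by mannitol salt agar, Gram stain and coagulase test. Agar plate dilution with compound series 0.03–128 µg/mL. Inoculum suspended in water to McFarland 0.5. Incubation 24 h at 37 °C. MIC read as the lowest level without white growth spots. Dilution series quality-controlled with S. aureus NCTC 6571.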

Staphylococcus aureus [26] = assay: Antimicrobial activity against methicillin-resistant Staphylococcus aureus isolate 11a after 24 hrs by agar plate dilution method; method in brief: as §3
Staphylococcus aureus [27] = assay: Antimicrobial activity against methicillin-resistant Staphylococcus aureus isolate 14a after 24 hrs by agar plate dilution method; method in brief: as §3
Staphylococcus aureus [28] = assay: Antimicrobial activity against methicillin-resistant Staphylococcus aureus isolate 18a after 24 hrs by agar plate dilution method; method in brief: as §3
Staphylococcus aureus [29] = assay: Antimicrobial activity against methicillin-resistant Staphylococcus aureus isolate 19a after 24 hrs by agar plate dilution method; method in brief: as §3
Staphylococcus aureus [30] = assay: Antimicrobial activity against methicillin-resistant Staphylococcus aureus isolate 22a after 24 hrs by agar plate dilution method; method in brief: as §3
Staphylococcus aureus [31] = assay: Antimicrobial activity against methicillin-resistant Staphylococcus aureus isolate 23a after 24 hrs by agar plate dilution method; method in brief: as §3
Staphylococcus aureus [32] = assay: Antimicrobial activity against methicillin-resistant Staphylococcus aureus isolate 25a after 24 hrs by agar plate dilution method; method in brief: as §3
Staphylococcus aureus [33] = assay: Antimicrobial activity against methicillin-resistant Staphylococcus aureus isolate 30a after 24 hrs by agar plate dilution method; method in brief: as §3
Staphylococcus aureus [34] = assay: Antimicrobial activity against methicillin-resistant Staphylococcus aureus isolate 1a after 24 hrs by agar plate dilution method in presence of oxacillin (1:1); method in brief: as §1

## Cc1ncc([N+](=O)[O-])n1CCn1cc(COc2c(Cl)cccc2Cl)nn1
Staphylococcus aureus [1]
  MIC: 1 µg/mL
Staphylococcus aureus [2]
  MIC: 1 µg/mL
Staphylococcus aureus [3]
  MIC: 1 µg/mL
Staphylococcus aureus [4]
  MIC: 1 µg/mL
Staphylococcus aureus [5]
  MIC: 2 µg/mL
Staphylococcus aureus [6]
  MIC: 2 µg/mL
Staphylococcus aureus [7]
  MIC: 1 µg/mL
Staphylococcus aureus [8]
  MIC: 4 µg/mL
Staphylococcus aureus [9]
  MIC: 4 µg/mL
Staphylococcus aureus [10]
  MIC: 2 µg/mL
Staphylococcus aureus [11]
  MIC: 2 µg/mL
Staphylococcus aureus [12]
  MIC: 4 µg/mL
Staphylococcus aureus [13]
  MIC: 4 µg/mL
Staphylococcus aureus [14]
  MIC: 4 µg/mL
Staphylococcus aureus [15]
  MIC: 8 µg/mL
Staphylococcus aureus [16]
  Activity: 5.96 log10CFU/ml
Staphylococcus aureus [17]
  Activity: 5.84 log10CFU/ml
Staphylococcus aureus [18]
  Activity: 5.5 log10CFU/ml
Staphylococcus aureus [19]
  Activity: 5.85 log10CFU/ml
Staphylococcus aureus [20]
  Activity: 5.91 log10CFU/ml
Staphylococcus aureus [21]
  MIC: 4 µg/mL (≈ 10.1 µM)
Staphylococcus aureus [22]
  MIC: 4 µg/mL (≈ 10.1 µM)
Staphylococcus aureus [23]
  MIC: 4 µg/mL (≈ 10.1 µM)
Staphylococcus aureus [24]
  MIC: 8 µg/mL (≈ 20.1 µM)
Staphylococcus aureus [25]
  MIC: > 128 µg/mL
Staphylococcus aureus [26]
  MIC: 16 µg/mL (≈ 40.3 µM)
Staphylococcus aureus [27]
  MIC: > 128 µg/mL
Staphylococcus aureus [28]
  MIC: 32 µg/mL (≈ 80.6 µM)
Staphylococcus aureus [29]
  MIC: 32 µg/mL (≈ 80.6 µM)
Staphylococcus aureus [30]
  MIC: > 128 µg/mL
Staphylococcus aureus [31]
  MIC: > 128 µg/mL
Staphylococcus aureus [32]
  MIC: 64 µg/mL (≈ 161 µM)
Staphylococcus aureus [33]
  MIC: 64 µg/mL (≈ 161 µM)
Staphylococcus aureus [34]
  MIC: 1 µg/mL

Reference: ChEMBL document CHEMBL3792373, “Anti-methicillin resistant Staphylococcus aureus activity, synergism with oxacillin and molecular docking studies of metronidazole-triazole hybrids” (Eur J Med Chem, 2016)
